# Compounds with a hit are over-represented: about 5.8% of the library has one in this group of screens.
# p47phox inh = p47phox/p22phox peptide binding inhibitors, primary screen, biochemical, uHTS, NADPH oxidase regulatory subunit; fluorescence polarization, 2 h; inhibition, % at 24.7 µM; Neutrophil cytosol factor 1 (Homo sapiens), P14598; 220,000 compounds, 0.53% hits;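 active = inhibition above about 30%, limit read from the data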;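 note: 0% = p47phox with labelled peptide and 100% = labelled peptide alone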
# KCC2 mod = KCC2 cotransporter modulators, thallium flux, primary screen, cell-based, HEK293 KCC2, FluoZin-2 fluorescence, MLSMR; Solute carrier family 12 member 5 (Homo sapiens), Q9H2X9; KCC2 cells, thallium flux FluoZin-2 fluorescence; B-score of Tl+ flux slope (higher = more flux/activation; lower = inhibition) at 10 µM; 190,000 compounds, 2.2% hits; AID 1456, 2008;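 active = thallium flux slope and its plate-corrected score both differing from the plate sample mean at a set confidence after two filtering rounds, in either direction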;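 note: slope of fluorescence scaled to starting intensity during 10 to 20 s after thallium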
# RBBP9 inh = human RBBP9 inhibitors, primary screen, biochemical, fluorescence polarization, FP-Rh probe, HTS; recombinant RBBP9; inhibition, % at 7.94 µM; 220,000 compounds, 0.2% hits; Serine hydrolase RBBP9 (Homo sapiens), O75884;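 active = inhibition above the campaign mean of all tested compounds plus 3 SD, cut at about 14% in these data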;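 note: plate controls were DMSO wells with RBBP9 for no effect and wells lacking RBBP9 protein for full effect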
# Target sequence (O75884 whole entry, looked up): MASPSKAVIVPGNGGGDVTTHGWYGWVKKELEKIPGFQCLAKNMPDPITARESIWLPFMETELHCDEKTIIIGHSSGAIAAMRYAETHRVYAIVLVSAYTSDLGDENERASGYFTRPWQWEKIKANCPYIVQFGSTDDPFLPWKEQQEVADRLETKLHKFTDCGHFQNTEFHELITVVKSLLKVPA
#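 System: RBBP9 protein / Quantity: 2.5 µM RBBP9 dispensing solution, before mixing / Also added: Serine-hydrolase probe FP-Rh, 375 nM pre-mixing / Dosing: 7.94 µM single dose, 0.794% DMSO / Timing: enzyme-compound preincubation 30 min, then probe labeling 45 min, 25 °C / Signal: FP readout at 525/598 nm / Controls: DMSO-treated enzyme wells and wells lacking RBBP9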
# 14-3-3 Bad PPI = inhibitors of 14-3-3 zeta/Bad binding, primary screen, biochemical, TR-FRET, bovine 14-3-3 zeta | 14-3-3 protein zeta/delta (Bos taurus), P63103 | TR-FRET 14-3-3zeta/Dy647-pBad peptide displacement, 1 h | inhibition, % at 21.7 µM | 220,000 compounds, 0.71% hits;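 active = inhibition above about 70%, limit read from the data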;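 note: 0% = full 14-3-3 plus peptide FRET controls and 100% = background without 14-3-3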
# Target sequence (P63103 whole entry, looked up): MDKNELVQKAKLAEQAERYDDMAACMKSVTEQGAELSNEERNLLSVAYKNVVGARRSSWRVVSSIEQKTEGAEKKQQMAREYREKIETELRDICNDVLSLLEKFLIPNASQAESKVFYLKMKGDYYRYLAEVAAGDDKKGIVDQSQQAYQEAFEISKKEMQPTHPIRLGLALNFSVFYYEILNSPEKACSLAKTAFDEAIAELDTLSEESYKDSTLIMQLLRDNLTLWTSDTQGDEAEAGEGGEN
# WT yeast gro inh = growth inhibition of WT strain, primary screen, mitochondrial fusion inhibitor project, WT and mutant strains, chemical genetic; mitochondrial fusion phenotypic screen; inhibition, % at 10 µM; 190,000 compounds, 2.1% hits; AID 1362, 2008; in the data active = inhibition above about 58%; tested in S. cerevisiae
# ROMK mod = ROMK potassium channel modulators, primary screen, cell-based, thallium flux, MLSMR library; AID 1918, 2009; Tet-inducible ROMK, thallium flux fluorescence; actives lie on both sides; 130,000 compounds, 2% hits; B-score at 10 µM;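 active = signal ratio slope over the read window, or its plate-corrected B-score, at least 3 SD from the plate mean, either direction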;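 note: B-score of the F/F0 ratio slope over 7 to 12 s after thallium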
# KCC2 secondary = KCC2 modulators in sodium-free buffer, confirmation, cell-based, HEK293 KCC2, thallium flux, secondary assay. shares compounds with KCC2 mod. normalised thallium flux (F/F0 slope) at 10 µM. 3,700 compounds, 15% hits. FluoZin2 fluorescence; active compounds read high;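 active = thallium flux slope above the same plate's solvent-only control mean plus 3 SD; inconclusive = the two replicate wells disagree; inactive = no significant difference from solvent-only control wells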
# KCC2 bumet counter = thallium flux persisting under bumetanide in KCC2 cells, confirmation, counter-screen for KCC2 modulator project, cell-based, HEK293 KCC2, FluoZin2, secondary assay 3; shares compounds with KCC2 mod; HEK293-KCC2 + bumetanide/ouabain; active compounds read high; normalized thallium flux at 10 µM; 3,700 compounds, 49% hits; AID 1714, 2009;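 active = thallium entry rate above the same plate's blocked-transporter control wells by more than 3 SD; inconclusive = the two repeat wells disagree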;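 note: raw slope of fluorescence over initial fluorescence between 10 and 20 s after thallium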
# KCC2 sec2 = KCC2 modulators without ouabain present, confirmation, cell-based, HEK293 KCC2, thallium flux, FluoZin2, secondary assay 2 | normalized thallium flux at 10 µM | thallium flux FluoZin2 fluorescence; actives lie on both sides; F/F0 rise rate, 10–20 s post-thallium | shares compounds with KCC2 mod | 3,700 compounds, 23% hits | AID 1715, 2009;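 active = thallium flux slope more than 3 SD above or below the plate's solvent-only control mean, mostly below; inconclusive = the two repeat wells disagreed; inactive = no significant shift from solvent-only controls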;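 note: raw slope with 0.1% DMSO as baseline and bumetanide as block control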
# HEK counter1 = thallium flux modulation in parental HEK cells, confirmation, counter-screen for KCC2 modulator project, cell-based, counterscreen 1; shares compounds with KCC2 mod; HEK293 parental cells, thallium flux FluoZin2, ouabain; baseline-ratio fluorescence slope, 10–20 s after thallium; thallium flux rate (normalised fluorescence) at 10 µM; 3,700 compounds, 46% hits; AID 1716, 2009;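 active = thallium flux rate significantly above the same plate's solvent-only control wells, beyond their mean plus 3 SD; inconclusive = the two replicate wells gave conflicting results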
# KCC2 retest ouab = KCC2 inhibitors and activators, ouabain retest, confirmation, HEK-KCC2 cells; shares compounds with KCC2 mod; 3,700 compounds, 48% hits; raw Tl+ flux slope (below DMSO = inhibition, above = activation) at 10 µM; HEK293-KCC2, thallium flux FluoZin2 fluorescence; bidirectional: low = inhibitor, high = activator; AID 1717, 2009;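 active = thallium flux slope beyond 3 SD from same-plate DMSO control mean in most replicates, usually higher, sometimes lower; inconclusive = repeat tests gave conflicting results; inactive = no significant difference from controls in most replicates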;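 note: slope of initial-normalized fluorescence between seconds 10 and 20 after thallium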
# HEK counter2 = native HEK Tl+ uptake effects, second counter-screen – HEK cells, counterscreen 2, counter-screen for KCC2 modulator project, confirmation; shares compounds with KCC2 mod; HEK293 parental, thallium flux FluoZin-2 fluorescence slope; thallium flux slope at 10 µM; 3,700 compounds, 33% hits;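 active = thallium flux slope above the same plate's solvent-control mean plus 3 SD in both duplicate wells; inconclusive = duplicate wells that disagreed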;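 note: run without ouabain in cells lacking the KCC2 cotransporter; slope of fluorescence scaled to its starting value between 10 and 20 s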
# The depositor's hits bear a star; ? = inconclusive; . = no result given.
SMILES,p47phox inh,KCC2 mod,RBBP9 inh,14-3-3 Bad PPI,WT yeast gro inh,ROMK mod,KCC2 secondary,KCC2 bumet counter,KCC2 sec2,HEK counter1,KCC2 retest ouab,HEK counter2
CCOc1cccc(C(=O)NC(=S)Nc2cccc(C)c2)c1,-1.9,6.37*,4.5,-16.3,34.9,0.225,0.00668,0.0109*,0.0339,0.0122*,?,0.015*
CCOC(=O)C1=C(COC(=O)C2(C)CC2(Cl)Cl)NC(=O)NC1c1ccccc1 (stereo unspecified),-7.1,-0.644,0.3,-8.0,-22.5,-0.949,.,.,.,.,.,.
CCOc1cccc(/C=N/Nc2nc(N3CCCC3)nc(N3CCCC3)n2)c1O,3.8,-4.46*,-18.9,-0.9,.,0.935,0.00996,0.00654,0.0337,0.00741,0.0206,0.0112*
O=C(C1CC1)N1CCc2cc(S(=O)(=O)NC3CCN(Cc4ccccc4)CC3)ccc21,-0.3,.,3.2,6.8,7.2,-0.3,0.00932,?,?,0.00785,0.0158*,0.0108
COc1cc(/C=C(\C#N)C(=O)NCc2ccccc2)ccc1OCc1ccc(C(=O)O)cc1,-15.9,-4.14*,-8.6,4.7,.,.,0.00869,0.00875*,0.034,0.00845,?,0.0112
CC(=O)c1cccc(NC(=S)NC(=O)c2ccccc2)c1,-25.3,4.51*,-9.5,-1.7,9.8,0.183,0.00647,0.0203*,0.0319,0.0181*,?,0.0162*
CSc1nc2ncc3c(n2n1)CC(C)(C)CC3=O,-7.8,0.234,-2.5,-6.8,-2.2,1.56,.,.,.,.,.,.
O=S(=O)(c1ccc(Cl)c(NC(=S)Nc2ccccc2N2CCOCC2)c1)N1CCOCC1,-6.7,0.678,-7.2,-11.6,9.6,-0.000312,.,.,.,.,.,.
Cc1cc(Cl)ccc1OCc1n[nH]c(=S)n1C1CCCCC1,-8.7,15.6*,-0.5,0.7,94.4*,.,0.0072,0.0409*,0.0488*,0.0403*,0.0365*,0.0312*
C=CCOc1c(Br)cc(/C=N/Nc2ccc(C(=O)O)cc2)cc1OCC,-14.9,-5.72*,-6.6,-8.4,63.0*,2.39,0.00589,0.00575*,0.0279,0.00794,0.0167,0.0103
CCN(Cc1ccncc1)C(=O)CSc1ccc2ccccc2c1,6.2,-2.4,-6.1,-9.2,-11.4,-1.31,.,.,.,.,.,.

# Assay outcomes: PubChem BioAssay, several laboratories
